Screens from PubChem.
Most compounds without a hit are left out; they make up all but 2.9% or so of the library.
ERAP1 HTS inh – ERAP1 (human) enzyme inhibition; Q9NZ08; recombinant ERAP1, Leu-AMC fluorescence, 60 min; inhibition, % at 10.7 µM; 340,000 tested, 0.15% active; AID 652197;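 active means mean replicate inhibition of at least 30%, or all replicates individually reaching that 30% level; inactive means mean below 30% and not every replicate reaching it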;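 further: 0% = neutral control wells and 100% = L-leucinethiol positive control wells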
Target sequence (Q9NZ08 whole entry, looked up): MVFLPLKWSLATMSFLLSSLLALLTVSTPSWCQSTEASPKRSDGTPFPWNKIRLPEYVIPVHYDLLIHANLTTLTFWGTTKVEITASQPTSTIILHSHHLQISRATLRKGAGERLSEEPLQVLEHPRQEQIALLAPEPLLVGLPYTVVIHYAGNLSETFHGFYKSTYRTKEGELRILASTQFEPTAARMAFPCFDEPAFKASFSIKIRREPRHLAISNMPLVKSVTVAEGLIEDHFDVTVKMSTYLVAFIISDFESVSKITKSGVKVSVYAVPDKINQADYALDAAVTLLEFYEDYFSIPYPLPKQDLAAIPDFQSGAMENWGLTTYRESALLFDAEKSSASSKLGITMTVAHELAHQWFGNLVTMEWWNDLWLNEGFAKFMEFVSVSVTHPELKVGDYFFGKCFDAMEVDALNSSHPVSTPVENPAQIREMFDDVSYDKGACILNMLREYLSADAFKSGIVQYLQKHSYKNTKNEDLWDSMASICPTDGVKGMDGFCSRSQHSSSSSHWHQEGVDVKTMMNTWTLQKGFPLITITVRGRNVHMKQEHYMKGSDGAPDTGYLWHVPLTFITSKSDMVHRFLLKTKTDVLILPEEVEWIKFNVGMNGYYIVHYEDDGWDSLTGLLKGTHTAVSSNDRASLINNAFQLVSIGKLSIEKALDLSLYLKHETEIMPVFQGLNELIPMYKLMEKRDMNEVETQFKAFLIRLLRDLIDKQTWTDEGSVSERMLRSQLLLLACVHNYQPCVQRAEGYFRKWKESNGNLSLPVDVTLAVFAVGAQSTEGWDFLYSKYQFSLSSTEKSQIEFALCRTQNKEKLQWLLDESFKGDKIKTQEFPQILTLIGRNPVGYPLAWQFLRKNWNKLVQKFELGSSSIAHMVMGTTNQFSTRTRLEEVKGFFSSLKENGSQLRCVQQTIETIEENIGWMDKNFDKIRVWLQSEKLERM
S100A4 MyoIIA – inhibitors of human S100A4 binding to myosin IIA peptide | S100A4/TAMRA-MyoIIA peptide fluorescence polarization | inhibition, % at 10.7 µM | 360,000 tested, 0.14% active;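 active means mean inhibition of at least 70% across replicates, with every replicate also reaching that level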
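incubation = readout 5 min after mixing, signal stable up to 60 min | system = S100A4 monomer protein | buffer or medium = HEPES pH 7.2 with CaCl2, KCl, NaCl, DTT, Triton | benchmarks = neutral control DMSO, positive control TFP | also added = fluorescent myosin IIA peptide, 5 nM | compound dosing = one concentration per compound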
CAL PDZ FP-1 – blocks peptide binding to the human CAL PDZ domain. purified CAL PDZ, TMR-peptide fluorescence polarization, 1 h. inhibition, % at 24.9 µM. 300,000 tested, 0.92% active. AID 602252;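 active means mean inhibition of at least 30% with at least half of replicates also reaching 30%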;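 further: 0% = DMSO neutral control and 100% = excess unlabeled competitor peptide PRC23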
CAL PDZ FP-2 – inhibitors of human CAL PDZ peptide binding | Q9HD26 | purified CAL PDZ, TMR-peptide fluorescence polarization, 1 h | inhibition, % at 20 µM | 330,000 tested, 0.02% active;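 active means highest replicate inhibition of at least 40%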;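 further: plate controls were DMSO neutral control wells for no effect and unlabeled competitor peptide control wells for full effect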
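material = purified tagged CAL PDZ domain construct (CerCALP) | buffer or medium = sodium phosphate/NaCl buffer pH 7.4 with TCEP, IgG, Thesit | reagent = TMR-labelled reporter peptide T*-PRC34 bound in PDZ groove | incubation = 1 h room-temperature incubation prior to read | measured by = fluorescence polarization (mP) | evaluation = percent inhibition from loss of millipolarization | control set = unlabelled peptide and DMSO controls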
SIRT5 block – sirtuin-5 (human) deacylase inhibition; Q9NXA8; Purified SirT5, succinyl-peptide AMC, trypsin-coupled fluorescence; inhibition, % at 15 µM; 330,000 tested, 1.1% active; in the data active means inhibition above about 15%
DENV2 CPE – DENV2-induced cell death inhibition. DENV2-infected cells, cytopathic effect rescue, plate reader. CPE inhibition, % at 9.99 µM. 350,000 tested, 1.7% active; in the data active means CPE inhibition above about 20%, passing the limit was not always enough; tested in BHK-21 cells;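 further: 0% = median of neutral control wells and 100% = median of positive control wells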
* = called active by the depositor; . = not tested or not shown; + = active, no number; ! = not active in a repeat.

SMILES	ERAP1 HTS inh	S100A4 MyoIIA	CAL PDZ FP-1	CAL PDZ FP-2	SIRT5 block	DENV2 CPE
CO[C@@H]1CN(C)C(=O)c2cc(NC(C)=O)ccc2OC[C@H](C)N(CC2CC2)C[C@H]1C	-6	15	.	.	-5	1
CO[C@H]1CN(C)C(=O)c2ccc(NC(=O)C3CC3)cc2OC[C@H](C)N(Cc2ccccc2)C[C@H]1C	-7	0	.	.	4	6
CC=Cc1ccc2n(c1=O)C[C@@H]1[C@@H](CO)[C@H](C(=O)NCC(F)(F)F)[C@H]2N1C(C)=O (mixture of isomers)	0	9	.	.	-18	76*
COc1ccccc1NC(=O)N1CCN(c2ccccn2)CC1	3	63	.	-3	-3	31*
Cc1noc(C)c1S(=O)(=O)Nc1ccc2c(c1)C(=O)N([C@@H](C)CO)C[C@H](C)[C@@H](CN(C)C(=O)NC(C)C)O2	0	0	.	.	4	-1
COc1ccc2c3c(n(C)c2c1)[C@H](CO)N(C(=O)c1cnccn1)CC31CCN(C(C)=O)CC1	-1	12	.	.	3	-6
CC#CC[N+](C)(C)CCCCCCCC	.	0	.	-1	25*	1
CC12CCC(=O)N1C(C(=O)Nc1ccc(S(=O)(=O)N3CCCCC3)cc1)CS2 (centres undefined)	1	4	.	0	-2	32*
C[C@H](NC(=O)C[C@@H]1C[C@H]2c3cc(NC(=O)CN(C)C)ccc3O[C@H]2[C@@H](CO)O1)c1ccccc1	0	10	.	.	-4	2
COCC(=O)N(C)C[C@H]1Oc2cc(C#CCC(C)C)ccc2S(=O)(=O)N([C@@H](C)CO)C[C@H]1C	0	20	.	.	-3	-3
Cc1ccc(-c2nc3c(Cl)cc(C(F)(F)F)cn3c2Cc2cccc(F)c2)cc1	3	-6	.	.	22*	-2
CC(=O)n1cc(CO)c2ccccc21	-3	2	-1	-3	9	35*
C[C@H](CO)N1C[C@H](C)[C@@H](CN(C)S(C)(=O)=O)Oc2ccc(NC(=O)CCN3CCOCC3)cc2C1=O	11	5	-3	0	23*!	-4
C/C=C/c1ccc([C@H]2[C@@H](CO)N3C(=O)CN(C(=O)c4cccc(F)c4)C[C@@H]23)cc1	1	4	.	.	0	33*
C[C@H]1CN([C@@H](C)CO)C(=O)c2c(c3ccccc3n2C)-c2ccccc2CO[C@H]1CN(C)C(=O)Nc1cccc(Cl)c1Cl	0	-20	.	.	10	2
N#Cc1cccc(-c2ccc(C3[C@H]4CNC[C@@H]3N4C(=O)Nc3ccccc3F)cc2)c1 (some centres undefined)	-4	2	.	.	2	5
C[C@@H]1CN([C@H](C)CO)C(=O)c2cccc(N(C)C)c2O[C@@H]1CN(C)Cc1ccccc1	0	9	.	.	-2	3
C[C@@H]1CN([C@@H](C)CO)C(=O)c2c(c3ccccc3n2C)-c2ccccc2CO[C@@H]1CN(C)Cc1ccc(-c2ccccc2)cc1	-5	5	.	.	17*	8
O=C(C1CCCC1)N1CCCCN2[C@@H](CO)[C@H](c3ccc(C#CC4(O)CCCC4)cc3)[C@@H]2C1	6	-4	.	.	2	-7
CO[C@H](CN(C)C(=O)Nc1ccc(F)cc1)[C@@H](C)CN(Cc1ccccc1Cl)[C@H](C)CO	1	1	.	.	0	-2
O=C(O)CCC(=O)Nc1ccc(-c2nc3ccc(C(=O)c4ccccc4)cc3[nH]2)cc1	1	-2	.	-11	34*	2
CCCC(=O)N1CCC2(CC1)CN(S(=O)(=O)c1ccc(C)cc1)[C@H](CO)c1[nH]c3cc(OC)ccc3c12	1	-4	.	.	5	12
C[C@H]1CN([C@@H](C)CO)C(=O)c2cc(C3=CCCCC3)cnc2O[C@H]1CN(C)C(=O)Nc1ccc(F)cc1	0	0	.	.	0	9
CC(=O)Nc1ccc(S(=O)(=O)N2CCCCC2C(=O)O)cc1 (centres undefined)	3	2	-4	-2	-1	-2
Cc1onc(-c2ccccc2)c1C(=O)c1c[nH]c(C(=O)NCc2ccccn2)c1	-2	2	4	0	19*	-1
SMILES	ERAP1 HTS inh	S100A4 MyoIIA	CAL PDZ FP-1	CAL PDZ FP-2	SIRT5 block	DENV2 CPE
O=C(NC1CCCCC1)C1c2ccccc2OCC(=O)N1Cc1ccco1 (centres undefined)	.	32	.	.	16*	10
CN1CCN(C(=O)C[C@@H]2C[C@H]3c4cc(NC(=O)Nc5ccc(C(F)(F)F)cc5)ccc4O[C@H]3[C@@H](CO)O2)CC1	1	-2	.	.	-3	5
CCCN(C)C[C@@H]1Oc2cc(C#CCC(C)C)ccc2S(=O)(=O)N([C@@H](C)CO)C[C@@H]1C	3	-11	.	.	5	-8
COc1ccc(-[n+]2c(C)cc(/C=C3\Sc4ccccc4N3C)cc2C)cc1	10	1	0	4	26*	7
O=C(CCSc1nnc(-c2ccco2)o1)Nc1ccccc1	.	.	-7	.	.	.
C[C@@H]1CN([C@H](C)CO)C(=O)c2cc(C3=CCCCC3)cnc2O[C@H]1CN(C)C(=O)Nc1cccc(F)c1	-5	-7	.	.	3	19
C/C(CC1CC(COCC(C)C)OC1=O)=N\NC(N)=S (centres undefined)	-2	0	-4	1	-1	91*
Cc1cc(C(=O)Nc2cccc3c2O[C@@H](CN(C)S(C)(=O)=O)[C@@H](C)CN([C@H](C)CO)C3=O)n(C)n1	2	16	.	.	5	4
CC(=O)c1c(C)[nH]c(C(=O)N2CCN(c3ncccn3)CC2)c1C	2	-1	.	1	16*	-1
C[C@H]1CCCCO[C@H](CN(C)C(=O)Nc2ccc(C(F)(F)F)cc2)[C@@H](C)CN([C@@H](C)CO)C(=O)c2cc(NS(=O)(=O)c3ccccc3)ccc2O1	-6	86*	.	.	5	18
NC(=O)CC[C@H](NC(=O)[C@H](Cc1ccccc1)n1c(=O)[nH]c2ccccc2c1=O)C(=O)N1CCC[C@H]1C(=O)O	1	-3	1	0	-21	66*
COC(=O)[C@@]12CCCN1[C@H](c1ccc(-c3ccccc3)cc1)[C@@H]1C(=O)N(C)C(=O)[C@@H]12	-1	-8	2	1	-4	66*
O=C(Nc1ccccc1)N1CCCCN2[C@H](CO)[C@H](c3ccc(C4=CCCCC4)cc3)[C@@H]2C1	3	-4	.	.	0	4
CCCc1cc(=O)oc2c3c(cc(OCC(=O)N4CCC[C@H]4C(=O)O)c12)OC(C)(C)CC3	.	-9	43*	0	.	-20
COc1cc2c(oc(=O)c3cc(C)cc(OC)c32)c2c(C3OC(C)C(O)C(C)(O)C3O)ccc(O)c12 (centres undefined)	7	-5	2	2	19*	-3
CO[C@H]1CN(C)C(=O)c2ccc(NC(=O)CC(F)(F)F)cc2OC[C@H](C)N(C(=O)C2CCOCC2)C[C@H]1C	2	-21	.	.	-1	24*
